As a reminder, the pIC50 is the IC50 on a negative log10 scale, so that one unit is a factor of ten.

Among the data in ChEMBL document CHEMBL4014339, “Discovery of 1,4-Benzodiazepine-2,5-dione (BZD) Derivatives as Dual Nucleotide Binding Oligomerization Domain Containing 1/2 (NOD1/NOD2) Antagonists Sensitizing Paclitaxel (PTX) To Suppress Lewis Lung Carcinoma (LLC) Growth in Vivo” (J Med Chem, 2017) are IC50 values, retold here.

pIC50: −log10 of the molar value.

The assay addresses Nucleotide-binding oligomerization domain-containing protein 2 (Homo sapiens, UniProt Q9HC29). The assay can be described thus: Antagonist activity at human NOD2 expressed in HEK-Blue cells assessed as inhibition of MDP-stimulated cell activation preincubated for 3 hrs followed by MDP addition measured after 20 hrs by SEAP reporter gene assay. Format: cell-based. Put shortly: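 HEK-Blue hNOD1 or hNOD2 cells preincubated with compound 3 h, then stimulated 20 h with C12-iE-DAP 50 ng/mL (NOD1) or MDP 100 ng/mL (NOD2); SEAP in supernatant quantified. Primary screen at 10 μM, hits repeated in triplicate; IC50 from dose-response, mean ± SD (n = 3), only for compounds reaching ≥50% inhibition at the screening concentration.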
For orientation: A reporter such as luciferase makes a cellular process visible.

Chain of Nucleotide-binding oligomerization domain-containing protein 2 (Q9HC29 whole entry, the tested form may be a part): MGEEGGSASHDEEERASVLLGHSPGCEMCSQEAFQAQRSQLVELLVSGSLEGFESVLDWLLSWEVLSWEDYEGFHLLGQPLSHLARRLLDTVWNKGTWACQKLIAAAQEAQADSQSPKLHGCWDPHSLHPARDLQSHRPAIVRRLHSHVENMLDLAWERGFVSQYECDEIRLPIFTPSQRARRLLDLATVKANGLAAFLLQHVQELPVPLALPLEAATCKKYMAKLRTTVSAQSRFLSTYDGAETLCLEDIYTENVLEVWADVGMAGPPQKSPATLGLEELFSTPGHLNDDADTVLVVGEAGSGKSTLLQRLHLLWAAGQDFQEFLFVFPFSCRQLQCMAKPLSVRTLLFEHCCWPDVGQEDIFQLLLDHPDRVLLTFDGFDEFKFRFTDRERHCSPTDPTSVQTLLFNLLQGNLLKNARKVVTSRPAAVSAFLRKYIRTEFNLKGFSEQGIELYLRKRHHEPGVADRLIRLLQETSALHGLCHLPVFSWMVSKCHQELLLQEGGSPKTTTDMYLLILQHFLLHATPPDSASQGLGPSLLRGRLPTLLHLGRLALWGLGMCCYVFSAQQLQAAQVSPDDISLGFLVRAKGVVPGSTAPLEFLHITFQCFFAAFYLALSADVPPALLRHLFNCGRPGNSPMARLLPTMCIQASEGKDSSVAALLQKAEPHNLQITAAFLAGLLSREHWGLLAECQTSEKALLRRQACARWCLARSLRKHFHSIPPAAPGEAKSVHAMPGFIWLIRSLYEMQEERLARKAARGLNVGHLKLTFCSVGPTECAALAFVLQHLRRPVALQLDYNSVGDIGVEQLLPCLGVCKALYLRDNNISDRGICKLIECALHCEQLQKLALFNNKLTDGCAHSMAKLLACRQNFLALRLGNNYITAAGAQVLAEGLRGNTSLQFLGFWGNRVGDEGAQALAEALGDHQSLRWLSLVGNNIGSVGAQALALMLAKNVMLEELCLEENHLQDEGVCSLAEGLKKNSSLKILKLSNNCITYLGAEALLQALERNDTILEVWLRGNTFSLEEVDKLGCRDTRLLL

For the compound `CCCNC(=O)CC[C@H]1NC(=O)c2cc(Oc3cccc(N(C)C)c3)c(NC(=O)COCc3ccccc3)cc2NC1=O`, the pIC50 was 5.38.
